Measured values reported in article PMC7396739 (Drug Design, Development and Therapy, 2020).

Tests used:
[1] = Determination of saturated solubility of ASDs in distilled water; assay type: physicochemical; conditions: 37±0.5°C, 48 h, drug:Soluplus 1:10 w/w, Figure 5A
Outline: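 Solid dispersions were made by co-precipitation from anhydrous ethanol, freeze-drying from 2% ethanol (−40°C 8 h, then −45°C 24 h), or microwave (700 W, 10 min) with liquid-nitrogen quench. Products were ground and sieved (60 mesh). Excess material was shaken in 5 mL water, then filtered (0.45 µm). Concentration was measured by HPLC (C18, acetonitrile-water 84:16, 203 nm).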

[2] = Crystallization inhibition of excipients; assay type: physicochemical; conditions: after 5 min
Outline: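 Supersaturated stock (27 mg test compound in 5 mL 95% ethanol) added rapidly to 900 mL water, here with no excipient (control), at 37°C and 50 r/min. 5 mL samples were taken at 5–240 min and replaced with drug-free medium. Samples were filtered (0.22 µm) and assayed by HPLC (C18, acetonitrile-water 84:16, 1 mL/min, 203 nm). Run in triplicate.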

[3] = rats; cited from earlier work

In the case of `C[C@@H]1CC[C@@]2(OC1)O[C@H]1C[C@H]3[C@@H]4CC=C5C[C@@H](O)CC[C@]5(C)[C@H]4CC[C@]3(C)[C@H]1[C@@H]2C` [Dio, diosgenin], the solubility [1] is listed as “lower than the detection limit”, the “concentration of Dio in dissolution medium without excipient” value [2] is listed as “lower than the detection limit” and the absolute bioavailability [3] is listed as “about 7%”.
